Data published in ChEMBL document CHEMBL1828552, “Synthesis and studies of novel 2-(4-cyano-3-trifluoromethylphenyl amino)-4-(quinoline-4-yloxy)-6-(piperazinyl/piperidinyl)-s-triazines as potential antimicrobial, antimycobacterial and anticancer agents” (2011).
In brackets after ≈: the same amount, converted by molar mass.

test system: Aspergillus niger; test: Antifungal activity against 10^5 CFU/mL Aspergillus niger MTCC 282 after 48 hrs by disc diffusion technique; type: functional; settings: not given

Compound	inhibition zone (IZ)
N#Cc1ccc(Nc2nc(Oc3ccnc4ccccc34)nc(N3CCN(c4ccccc4F)CC3)n2)cc1C(F)(F)F	25 mm
N#Cc1ccc(Nc2nc(Oc3ccnc4ccccc34)nc(N3CCC(Cc4ccccc4)CC3)n2)cc1C(F)(F)F	<10 mm

test system: Aspergillus clavatus; test: Antifungal activity against 10^5 CFU/mL Aspergillus clavatus MTCC 1323 after 48 hrs by disc diffusion technique; type: functional; settings: not given

Compound	inhibition zone (IZ)
N#Cc1ccc(Nc2nc(Oc3ccnc4ccccc34)nc(N3CCN(c4ccccc4F)CC3)n2)cc1C(F)(F)F	24 mm
N#Cc1ccc(Nc2nc(Oc3ccnc4ccccc34)nc(N3CCC(Cc4ccccc4)CC3)n2)cc1C(F)(F)F	14 mm

test system: Klebsiella pneumoniae; test: Antibacterial activity against 10^5 CFU/mL Klebsiella pneumoniae MTCC 109 after 24 hrs by agar streak dilution method; type: functional; settings: MTCC 109, 24 h
Summary of the method: (§1)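 Agar streak dilution. Stock 100 µg/mL in DMSO; graded amounts were mixed into molten nutrient agar and poured at 4–5 mm depth. Plates carried serial dilutions over […]. About 10⁵ CFU/mL of each bacterium was applied, and plates were incubated at 37 ± 1 °C for 24 h. MIC was read from the dilution series.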

Compound	MIC
N#Cc1ccc(Nc2nc(Oc3ccnc4ccccc34)nc(N3CCN(c4ccccc4F)CC3)n2)cc1C(F)(F)F	12.5 µg/mL (≈ 21.3 µM)
N#Cc1ccc(Nc2nc(Oc3ccnc4ccccc34)nc(N3CCC(Cc4ccccc4)CC3)n2)cc1C(F)(F)F	100 µg/mL (≈ 172 µM)

test system: Aspergillus fumigatus; test: Antifungal activity against 10^5 CFU/mL Aspergillus fumigatus MTCC 343 after 48 hrs by disc diffusion technique; type: functional; settings: not given

Compound	inhibition zone (IZ)
N#Cc1ccc(Nc2nc(Oc3ccnc4ccccc34)nc(N3CCN(c4ccccc4F)CC3)n2)cc1C(F)(F)F	25 mm
N#Cc1ccc(Nc2nc(Oc3ccnc4ccccc34)nc(N3CCC(Cc4ccccc4)CC3)n2)cc1C(F)(F)F	<10 mm

test system: Staphylococcus aureus; test: Antibacterial activity against 10^5 CFU/mL Staphylococcus aureus MTCC 96 after 24 hrs by disc diffusion technique; type: functional; settings: not given
Summary of the method: (§2)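 Disc diffusion on Mueller–Hinton agar poured 5 mm deep. The surface was swabbed with a 10⁵ CFU/mL […] suspension. Filter-paper discs 6.25 mm in diameter were soaked in compound in DMSO and placed on the agar. Plates were incubated 24 h at 37 ± 1 °C, and the inhibition zone was measured in mm. A DMSO disc served as blank.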

Compound	inhibition zone (IZ)
N#Cc1ccc(Nc2nc(Oc3ccnc4ccccc34)nc(N3CCN(c4ccccc4F)CC3)n2)cc1C(F)(F)F	24 mm
N#Cc1ccc(Nc2nc(Oc3ccnc4ccccc34)nc(N3CCC(Cc4ccccc4)CC3)n2)cc1C(F)(F)F	24 mm

test system: Proteus vulgaris; test: Antibacterial activity against 10^5 CFU/mL Proteus vulgaris MTCC 1771 after 24 hrs by agar streak dilution method; type: functional; settings: MTCC 1771, 24 h; summary of the method: as §1

Compound	MIC
N#Cc1ccc(Nc2nc(Oc3ccnc4ccccc34)nc(N3CCN(c4ccccc4F)CC3)n2)cc1C(F)(F)F	6.25 µg/mL (≈ 10.7 µM)
N#Cc1ccc(Nc2nc(Oc3ccnc4ccccc34)nc(N3CCC(Cc4ccccc4)CC3)n2)cc1C(F)(F)F	100 µg/mL (≈ 172 µM)

test system: Shigella flexneri; test: Antibacterial activity against 10^5 CFU/mL Shigella flexneri MTCC 1457 after 24 hrs by agar streak dilution method; type: functional; settings: MTCC 1457, 24 h; summary of the method: as §1

Compound	MIC
N#Cc1ccc(Nc2nc(Oc3ccnc4ccccc34)nc(N3CCN(c4ccccc4F)CC3)n2)cc1C(F)(F)F	25 µg/mL (≈ 42.6 µM)
N#Cc1ccc(Nc2nc(Oc3ccnc4ccccc34)nc(N3CCC(Cc4ccccc4)CC3)n2)cc1C(F)(F)F	100 µg/mL (≈ 172 µM)

test system: Pseudomonas aeruginosa; test: Antibacterial activity against 10^5 CFU/mL Pseudomonas aeruginosa MTCC 741 after 24 hrs by disc diffusion technique; type: functional; settings: not given; summary of the method: as §2

Compound	inhibition zone (IZ)
N#Cc1ccc(Nc2nc(Oc3ccnc4ccccc34)nc(N3CCN(c4ccccc4F)CC3)n2)cc1C(F)(F)F	22 mm
N#Cc1ccc(Nc2nc(Oc3ccnc4ccccc34)nc(N3CCC(Cc4ccccc4)CC3)n2)cc1C(F)(F)F	19 mm

test system: Aspergillus fumigatus; test: Antifungal activity against 10^5 CFU/mL Aspergillus fumigatus MTCC 343 after 48 hrs by agar streak dilution method; type: functional; settings: MTCC 343, 48 h
Summary of the method: (§3)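 Agar streak dilution for fungi. Stock 100 µg/mL in DMSO; graded amounts were mixed into molten Sabouraud dextrose agar and poured at 4–5 mm depth. Serial dilutions ran over […]. About 10⁵ CFU/mL inoculum was applied, with incubation at 37 ± 1 °C for 48 h. MIC was read from the dilution series.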

Compound	MIC
N#Cc1ccc(Nc2nc(Oc3ccnc4ccccc34)nc(N3CCN(c4ccccc4F)CC3)n2)cc1C(F)(F)F	25 µg/mL (≈ 42.6 µM)
N#Cc1ccc(Nc2nc(Oc3ccnc4ccccc34)nc(N3CCC(Cc4ccccc4)CC3)n2)cc1C(F)(F)F	100 µg/mL (≈ 172 µM)

test system: Salmonella typhi; test: Antibacterial activity against 10^5 CFU/mL Salmonella typhi MTCC 733 after 24 hrs by agar streak dilution method; type: functional, Salmonella enterica subsp. enterica serovar Typhi; settings: Salmonella enterica, MTCC 733, 24 h

Compound	MIC
N#Cc1ccc(Nc2nc(Oc3ccnc4ccccc34)nc(N3CCN(c4ccccc4F)CC3)n2)cc1C(F)(F)F	25 µg/mL (≈ 42.6 µM)
N#Cc1ccc(Nc2nc(Oc3ccnc4ccccc34)nc(N3CCC(Cc4ccccc4)CC3)n2)cc1C(F)(F)F	100 µg/mL (≈ 172 µM)

test system: DU-145; test: Cytotoxicity against […] human DU145 cells after 48 hrs by SRB assay; type: functional; settings: DU-145, 48 h
Summary of the method: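 SRB assay in DU-145 cells grown in RPMI 1640 with 10% FBS and 2 mM L-glutamine. Cells were plated and held 24 h before addition of four 10-fold concentrations. After 48 h, cells were TCA-fixed, stained with 0.4% SRB and read at 540 nm. GI50, TGI and LC50 were derived against time-zero and control wells; each value is the mean of three experiments.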

Compound	GI50	TGI	LC50 (concentration giving 50% net cell kill relative to time zero)
COc1cccc2c1C(=O)c1c(O)c3c(c(O)c1C2=O)C[C@@](O)(C(=O)CO)C[C@@H]3O[C@H]1C[C@H](N)[C@H](O)[C@H](C)O1 [DOXORUBICIN]	< 0.1 µM	> 100 µM	
N#Cc1ccc(Nc2nc(Oc3ccnc4ccccc34)nc(N3CCN(c4ccccc4F)CC3)n2)cc1C(F)(F)F	> 100 µM	> 100 µM	> 100 µM
N#Cc1ccc(Nc2nc(Oc3ccnc4ccccc34)nc(N3CCC(Cc4ccccc4)CC3)n2)cc1C(F)(F)F	> 100 µM	> 100 µM	> 100 µM

test system: Bacillus cereus; test: Antibacterial activity against 10^5 CFU/mL Bacillus cereus MTCC 619 after 24 hrs by disc diffusion technique; type: functional; settings: not given; summary of the method: as §2

Compound	inhibition zone (IZ)
N#Cc1ccc(Nc2nc(Oc3ccnc4ccccc34)nc(N3CCN(c4ccccc4F)CC3)n2)cc1C(F)(F)F	27 mm
N#Cc1ccc(Nc2nc(Oc3ccnc4ccccc34)nc(N3CCC(Cc4ccccc4)CC3)n2)cc1C(F)(F)F	22 mm

test system: Aspergillus clavatus; test: Antifungal activity against 10^5 CFU/mL Aspergillus clavatus MTCC 1323 after 48 hrs by agar streak dilution method; type: functional; settings: MTCC 1323, 48 h; summary of the method: as §3

Compound	MIC
N#Cc1ccc(Nc2nc(Oc3ccnc4ccccc34)nc(N3CCN(c4ccccc4F)CC3)n2)cc1C(F)(F)F	50 µg/mL (≈ 85.2 µM)
N#Cc1ccc(Nc2nc(Oc3ccnc4ccccc34)nc(N3CCC(Cc4ccccc4)CC3)n2)cc1C(F)(F)F	100 µg/mL (≈ 172 µM)

test system: Shigella flexneri; test: Antibacterial activity against 10^5 CFU/mL Shigella flexneri MTCC 1457 after 24 hrs by disc diffusion technique; type: functional; settings: not given; summary of the method: as §2

Compound	inhibition zone (IZ)
N#Cc1ccc(Nc2nc(Oc3ccnc4ccccc34)nc(N3CCN(c4ccccc4F)CC3)n2)cc1C(F)(F)F	23 mm
N#Cc1ccc(Nc2nc(Oc3ccnc4ccccc34)nc(N3CCC(Cc4ccccc4)CC3)n2)cc1C(F)(F)F	14 mm

test system: Escherichia coli; test: Antibacterial activity against 10^5 CFU/mL Escherichia coli MTCC 739 after 24 hrs by agar streak dilution method; type: functional; settings: MTCC 739, 24 h; summary of the method: as §1

Compound	MIC
N#Cc1ccc(Nc2nc(Oc3ccnc4ccccc34)nc(N3CCN(c4ccccc4F)CC3)n2)cc1C(F)(F)F	12.5 µg/mL (≈ 21.3 µM)
N#Cc1ccc(Nc2nc(Oc3ccnc4ccccc34)nc(N3CCC(Cc4ccccc4)CC3)n2)cc1C(F)(F)F	100 µg/mL (≈ 172 µM)

test system: Candida albicans; test: Antifungal activity against 10^5 CFU/mL Candida albicans MTCC 183 after 48 hrs by disc diffusion technique; type: functional; settings: not given

Compound	inhibition zone (IZ)
N#Cc1ccc(Nc2nc(Oc3ccnc4ccccc34)nc(N3CCN(c4ccccc4F)CC3)n2)cc1C(F)(F)F	26 mm
N#Cc1ccc(Nc2nc(Oc3ccnc4ccccc34)nc(N3CCC(Cc4ccccc4)CC3)n2)cc1C(F)(F)F	15 mm

test system: Escherichia coli; test: Antibacterial activity against 10^5 CFU/mL Escherichia coli MTCC 739 after 24 hrs by disc diffusion technique; type: functional; settings: not given; summary of the method: as §2

Compound	inhibition zone (IZ)
N#Cc1ccc(Nc2nc(Oc3ccnc4ccccc34)nc(N3CCN(c4ccccc4F)CC3)n2)cc1C(F)(F)F	26 mm
N#Cc1ccc(Nc2nc(Oc3ccnc4ccccc34)nc(N3CCC(Cc4ccccc4)CC3)n2)cc1C(F)(F)F	14 mm

test system: Aspergillus niger; test: Antifungal activity against 10^5 CFU/mL Aspergillus niger MTCC 282 after 48 hrs by agar streak dilution method; type: functional; settings: MTCC 282, 48 h; summary of the method: as §3

Compound	MIC
N#Cc1ccc(Nc2nc(Oc3ccnc4ccccc34)nc(N3CCN(c4ccccc4F)CC3)n2)cc1C(F)(F)F	25 µg/mL (≈ 42.6 µM)
N#Cc1ccc(Nc2nc(Oc3ccnc4ccccc34)nc(N3CCC(Cc4ccccc4)CC3)n2)cc1C(F)(F)F	100 µg/mL (≈ 172 µM)

test system: Salmonella typhi; test: Antibacterial activity against 10^5 CFU/mL Salmonella typhi MTCC 733 after 24 hrs by disc diffusion technique; type: functional, Salmonella enterica subsp. enterica serovar Typhi; settings: not given
Summary of the method: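 Disc diffusion. Mueller-Hinton agar autoclaved 120 °C 30 min, poured 5 mm deep. Surface swabbed with 10⁵ CFU/mL suspension […]. 6.25 mm filter-paper discs soaked in compound in DMSO; DMSO-only disc as blank. Incubated 37 ± 1 °C, 24 h for bacteria or 48 h for fungi. Ciprofloxacin and ketoconazole discs as reference drugs. Inhibition zone measured in mm.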

Compound	inhibition zone (IZ)
N#Cc1ccc(Nc2nc(Oc3ccnc4ccccc34)nc(N3CCN(c4ccccc4F)CC3)n2)cc1C(F)(F)F	24 mm
N#Cc1ccc(Nc2nc(Oc3ccnc4ccccc34)nc(N3CCC(Cc4ccccc4)CC3)n2)cc1C(F)(F)F	16 mm

test system: Proteus vulgaris; test: Antibacterial activity against 10^5 CFU/mL Proteus vulgaris MTCC 1771 after 24 hrs by disc diffusion technique; type: functional; settings: not given; summary of the method: as §2

Compound	inhibition zone (IZ)
N#Cc1ccc(Nc2nc(Oc3ccnc4ccccc34)nc(N3CCN(c4ccccc4F)CC3)n2)cc1C(F)(F)F	25 mm
N#Cc1ccc(Nc2nc(Oc3ccnc4ccccc34)nc(N3CCC(Cc4ccccc4)CC3)n2)cc1C(F)(F)F	17 mm

test system: Candida albicans; test: Antifungal activity against 10^5 CFU/mL Candida albicans MTCC 183 after 48 hrs by agar streak dilution method; type: functional; settings: MTCC 183, 48 h; summary of the method: as §3

Compound	MIC
N#Cc1ccc(Nc2nc(Oc3ccnc4ccccc34)nc(N3CCN(c4ccccc4F)CC3)n2)cc1C(F)(F)F	25 µg/mL (≈ 42.6 µM)
N#Cc1ccc(Nc2nc(Oc3ccnc4ccccc34)nc(N3CCC(Cc4ccccc4)CC3)n2)cc1C(F)(F)F	100 µg/mL (≈ 172 µM)

test system: Klebsiella pneumoniae; test: Antibacterial activity against 10^5 CFU/mL Klebsiella pneumoniae MTCC 109 after 24 hrs by disc diffusion technique; type: functional; settings: not given; summary of the method: as §2

Compound	inhibition zone (IZ)
N#Cc1ccc(Nc2nc(Oc3ccnc4ccccc34)nc(N3CCN(c4ccccc4F)CC3)n2)cc1C(F)(F)F	26 mm
N#Cc1ccc(Nc2nc(Oc3ccnc4ccccc34)nc(N3CCC(Cc4ccccc4)CC3)n2)cc1C(F)(F)F	16 mm

test system: Pseudomonas aeruginosa; test: Antibacterial activity against 10^5 CFU/mL Pseudomonas aeruginosa MTCC 741 after 24 hrs by agar streak dilution method; type: functional; settings: MTCC 741, 24 h; summary of the method: as §1

Compound	MIC
N#Cc1ccc(Nc2nc(Oc3ccnc4ccccc34)nc(N3CCN(c4ccccc4F)CC3)n2)cc1C(F)(F)F	50 µg/mL (≈ 85.2 µM)
N#Cc1ccc(Nc2nc(Oc3ccnc4ccccc34)nc(N3CCC(Cc4ccccc4)CC3)n2)cc1C(F)(F)F	100 µg/mL (≈ 172 µM)

test system: Staphylococcus aureus; test: Antibacterial activity against 10^5 CFU/mL Staphylococcus aureus MTCC 96 after 24 hrs by agar streak dilution method; type: functional; settings: MTCC 96, 24 h; summary of the method: as §1

Compound	MIC
N#Cc1ccc(Nc2nc(Oc3ccnc4ccccc34)nc(N3CCN(c4ccccc4F)CC3)n2)cc1C(F)(F)F	25 µg/mL (≈ 42.6 µM)
N#Cc1ccc(Nc2nc(Oc3ccnc4ccccc34)nc(N3CCC(Cc4ccccc4)CC3)n2)cc1C(F)(F)F	100 µg/mL (≈ 172 µM)

test system: Bacillus cereus; test: Antibacterial activity against 10^5 CFU/mL Bacillus cereus MTCC 619 after 24 hrs by agar streak dilution method; type: functional; settings: MTCC 619, 24 h; summary of the method: as §1

Compound	MIC
N#Cc1ccc(Nc2nc(Oc3ccnc4ccccc34)nc(N3CCN(c4ccccc4F)CC3)n2)cc1C(F)(F)F	6.25 µg/mL (≈ 10.7 µM)
N#Cc1ccc(Nc2nc(Oc3ccnc4ccccc34)nc(N3CCC(Cc4ccccc4)CC3)n2)cc1C(F)(F)F	50 µg/mL (≈ 86 µM)
